# PLC-beta3 inh = blocks human PLC-beta3 enzyme activity; Q01970; Purified PLC-beta3, fluorogenic substrate, fluorescence; inhibition, % at 12.2 µM; 370,000 compounds, 0.18% hits; in the data active means inhibition above about 11%;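 further: 0% = median of compound wells on plate and 100% = full blocker control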
# proCasp7 act = counter-screen for procaspase-3 activators: activators of human procaspase-7; activation, % at 8.5 µM; 330,000 compounds, 0.093% hits; AID 463210; recombinant procaspase-7, Ac-DEVD-pNA absorbance 405 nm; D23A/D198A/D206A triple mutant, cannot self-cleave; scale: DMSO 0, 5 µM enzyme 100;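 active means percent activation above the screen-wide mean plus 3 SD, cut at about 25% in these data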
#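 buffer or medium = Zinc-free HEPES/NaCl buffer, pH 7.4 | material = Procaspase-7 triple mutant (PC-7 D3A) | input = 2 µM procaspase-7 mutant as dispensed | signal = Epi-absorbance of released pNA at 405 nm, two timepoints | timing = 1 h preincubation, 2 h reaction | replicates = singlicate compound testing | evaluation = % activation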
# proCasp3 act = activates human procaspase-3 | recombinant procaspase-3 D3A, Ac-DEVD-pNA absorbance 405 nm | 330,000 compounds, 0.11% hits | activation, % at 8.5 µM;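 active means activation above the mean of all tested compounds plus 3 SD, cut at about 21% in these data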;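 further: 0% = DMSO alone and 100% = DMSO wells spiked with extra 5 µM PC-3 D3A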
# Target sequence (P42574 whole entry D9A/D28A/D175A): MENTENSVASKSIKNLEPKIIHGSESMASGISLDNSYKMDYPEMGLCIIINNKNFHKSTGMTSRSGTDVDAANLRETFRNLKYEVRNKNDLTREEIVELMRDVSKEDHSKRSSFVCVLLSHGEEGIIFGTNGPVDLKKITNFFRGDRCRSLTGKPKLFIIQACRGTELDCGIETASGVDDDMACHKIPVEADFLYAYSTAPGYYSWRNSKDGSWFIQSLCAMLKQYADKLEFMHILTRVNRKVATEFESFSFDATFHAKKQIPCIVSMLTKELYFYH
#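 Technique: 405 nm absorbance of p-nitroaniline, reads at 0 and 120 min; Test system: Procaspase-3 D3A mutant; Incubation: 1 h enzyme-compound preincubation, then 2 h substrate reaction, 25 °C; Repeats: singlicate, each compound tested once; Benchmarks: low control DMSO wells, high control DMSO plus 5 µM PC-3 D3A.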
# PLCg1 inh = inhibitors of human phospholipase C gamma1. P19174. purified PLC-gamma1, fluorogenic substrate, fluorescence. inhibition, % at 12.2 µM. 370,000 compounds, 0.84% hits. AID 720700; in the data active means inhibition above about 9.5%
# HGIII-sPLA2 inh = Blocks human group III sPLA2 activity | Q9NZ20 | QFRET BODIPY PC-A2 liposome hydrolysis, fluorescence | inhibition, % at 12.2 µM | 370,000 compounds, 0.56% hits;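 active means inhibition above mean plus 3 SD of compounds lying within the high and low control bounds, cut at about 19% in these data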;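 further: 0% = median of test compound wells and 100% = no enzyme DMSO wells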
# sPLA2 confirm = human GIII-sPLA2 inhibition, confirmation; recombinant hGIII-sPLA2, BODIPY PC-A2 QFRET fluorescence; inhibition, % at 12.2 µM; 2,000 compounds, 34% hits; shares compounds with HGIII-sPLA2 inh;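 active means mean inhibition across triplicates above the hit cutoff set in the earlier primary screen, cut at about 19% in these data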;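 further: 0% = enzyme with DMSO and 100% = DMSO wells lacking enzyme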
# BODIPY interf = 535nm fluorescence interference, HGIII-sPLA2 counter-screen | BODIPY FL product fluorescence interference, QFRET | inhibition, % at 12.2 µM | shares compounds with HGIII-sPLA2 inh | 2,000 compounds, 8.5% hits;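 active means average inhibition above the solvent-only control mean plus 3 SD, cut at about 6% in these data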;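 further: 0% = DMSO with substrate plus product and 100% = DMSO with substrate alone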
# BODIPY interf DR = counter-screen for HGIII-sPLA2 inhibitors: 535nm fluorescence interference, dose response. shares compounds with HGIII-sPLA2 inh. BODIPY FL product fluorescence interference, cell-free. IC50, µM. 240 tested, under 10 active;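 active means IC50 at or below 10 µM; inactive means IC50 above 10 µM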
# An asterisk follows results filed as active; x = not tested or not shown. A selection: hits, their analogues and other compounds. The true share with any hit is near 1.6%.
SMILES,PLC-beta3 inh,proCasp7 act,proCasp3 act,PLCg1 inh,HGIII-sPLA2 inh,sPLA2 confirm,BODIPY interf,others
COc1c(C)cc(C(=O)C2CCCN(C(=O)c3cc(C)n(C)n3)C2)cc1C (stereo unspecified),-11,9,-2,-2,3,x,x,
COc1cccc(-c2csc(N3CCN(C(=S)Nc4ccccc4)CC3)n2)c1,8,-8,7,8,19*,11,-4,
COc1cccc(NC(C)C(=O)Nc2cc([N+](=O)[O-])ccc2Cl)c1 (stereo unspecified),-2,-5,0,2,-4,x,x,
CC(C)(C)c1csc(NNC(=O)c2ccc(Br)cc2)n1,-10,-20,-6,-1,47*,49*,5,BODIPY interf DR=>122
Cc1[nH]c2ccccc2c1/C=N/NC(N)=S,-7,-3,-9,6,21*,17,1,
COc1ccc(S(=O)(=O)N2CCN(C(=O)CCOc3ccccc3)CC2)cc1OC,-7,-1,-7,0,1,x,x,
CCC(C)c1ccc(S(=O)(=O)N2CCN(C(C)C(=O)NC3CCCC3)CC2)cc1 (stereo unspecified),-5,-7,12,0,-3,x,x,
COc1ccc(NC(=O)N2CCCCC2c2cccnc2)cc1 (stereo unspecified),-1,-6,0,0,22*,4,-5,
CCn1c2ccccc2c2cc(NC(=O)c3ccc(Br)o3)ccc21,-21,-19,-6,-18,21*,16,-2,
Cc1ccc(Nc2n[nH]c(=S)s2)c(C)c1,-3,x,x,0,20*,30*,2,BODIPY interf DR=>122
Nc1ncnc(Nc2ccccc2)n1,0,-4,-4,1,0,x,x,
CCOc1ccc(S(=O)(=O)N2CCN=C2c2ccccc2)c(C)c1C,-5,-8,-4,3,-13,x,x,
CCCCNC(=O)c1nc(-c2cc3ccccc3[nH]2)oc1-c1cccc(C(F)(F)F)c1,-79,x,x,-51,-4,x,x,
NC(=O)C1CCN(c2nc(-c3ccc(Br)cc3)cs2)CC1,4,-1,0,2,23*,14,0,
COc1ccccc1NS(=O)(=O)c1ccc2oc(N)nc2c1,-3,-4,-6,0,1,x,x,
CCN(CC)CCN1CCn2c3c(c4cc(C)ccc42)CCCC31 (stereo unspecified),-351,-5,1,-328,23*,10,-20,
Cc1cccc(C(=O)N[C@H](C(=O)Nc2ccc3c(c2)OCO3)C(C)C)c1,0,-9,3,-1,-2,x,x,
CCOC(=O)C1=C(Nc2ccccc2)CSC1,3,x,x,1,-2,x,x,
CC1(NC(=S)NCCO)CCS(=O)(=O)C1 (stereo unspecified),2,5,10,7,20*,0,-8,
O=C(Oc1ccc(Br)cc1C(=S)N1CCCC1)c1ccccc1Cl,2,7,-10,1,-3,x,x,
CS(=O)(=O)N(CC(=O)Nc1ccccc1C(=O)N1CCOCC1)c1ccc2c(c1)OCO2,-1,-1,11,-2,7,x,x,
CCC1(C(=O)NC(=Nc2ccccc2)Nc2ccccc2)CCOC1=O (stereo unspecified),7,x,x,9,8,x,x,
O=[N+]([O-])c1ccccc1N=NNc1ccccc1,1,x,x,5,-1,x,x,
COc1ccnc2c1c(=O)n(Cc1ccccc1Cl)c(=O)n2C,-4,-1,-3,0,5,x,x,
COc1ccc(-n2c(-c3cc(-c4ccccc4)sc3N)n[nH]c2=S)cc1,-8,-1,-4,-3,27*,21*,10*,
Cc1[nH]c(N=Nc2ccccc2)nc1N=Nc1ccccc1,-2,-18,-23,4,25*,17,9.0*,
